The list is not random: actives were taken first. Their share in the collection is about 5.9%.
Tcruzi prolif – blocks T. cruzi growth in NIH3T3 culture. T. cruzi beta-gal in NIH3T3, GalScreen luminescence, 90 h. inhibition, % at 8.34 µM. 5.9% of 77,000 active. AID 624255;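 active = mean inhibition above about 93%, with at least 55% of replicates each passing it, limit read from the data, passing the limit was not always enough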
Pf Dd2 inh – P. falciparum Dd2 growth inhibition | SYBR Green, 72 h; active compounds read low | activity change, % at 10 µM | 2.3% of 94,000 active | AID 1159554; in the data active = activity change below about -80%
GASC1 inh – KDM4C (human) demethylase inhibition. Q9H3R0. GST-KDM4C 2-372, H3K9me3 peptide, LANCE TR-FRET. inhibition, % at 12.5 µM. 0.15% of 96,000 active. AID 720574;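 active = mean replicate inhibition above about 25%, with at least 55% of replicates also reaching it, limit read from the data, passing the limit was not always enough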
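Compound: one test concentration per compound; Material: GST-GASC-1 enzyme fragment 2-372; Amount: GASC-1 enzyme at 10 nM final in reaction; Also added: H3K9me3 peptide substrate, Fe(II), 2-oxoglutarate; Technique: LANCE TR-FRET; Times: 30 min demethylation and 1 h detection at room temperature.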
IDH1 R132H inh – blocks human IDH1 R132H reductase activity | O75874 | diaphorase/resazurin fluorescence, 60 min | inhibition, % at 10 µM | 0.18% of 70,000 active | AID 624101; in the data active = inhibition above about 34%
Target sequence (O75874 whole entry R132H): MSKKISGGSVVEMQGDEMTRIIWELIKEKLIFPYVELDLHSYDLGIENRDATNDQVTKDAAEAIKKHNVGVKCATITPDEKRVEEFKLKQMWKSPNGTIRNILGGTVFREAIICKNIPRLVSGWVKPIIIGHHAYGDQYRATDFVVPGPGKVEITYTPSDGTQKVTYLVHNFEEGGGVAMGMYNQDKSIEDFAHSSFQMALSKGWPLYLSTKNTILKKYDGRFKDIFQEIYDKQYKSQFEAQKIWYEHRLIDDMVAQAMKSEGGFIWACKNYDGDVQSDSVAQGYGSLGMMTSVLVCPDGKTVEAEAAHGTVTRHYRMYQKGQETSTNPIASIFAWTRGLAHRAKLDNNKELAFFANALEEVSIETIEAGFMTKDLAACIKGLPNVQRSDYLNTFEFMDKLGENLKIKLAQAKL
Large screens that a line does not name were inactive.

COc1ccc(NC(=O)Nc2ccc3c(c2)C(=O)N([C@@H](C)CO)C[C@@H](C)[C@H](CN(C)C(=O)Cc2ccccc2)OCCCC[C@@H](C)O3)cc1	none (no result: IDH1 R132H inh)
C[C@@H]1CN([C@H](C)CO)C(=O)c2cc(NC(=O)C3CCCCC3)ccc2O[C@@H](C)CCCCO[C@@H]1CN(C)S(=O)(=O)c1ccccc1	Pf Dd2 inh -82 (no result: IDH1 R132H inh)
O=C(COc1ccc(Cl)cc1Cl)Nc1cc(Cl)ccc1C(=O)O	none (no result: Tcruzi prolif, Pf Dd2 inh, GASC1 inh)
CN(C)c1ccc2c(c1)[C@@H]1C[C@H](CC(=O)N3CCCCC3)O[C@H](CO)[C@@H]1O2	GASC1 inh 45.6 (no result: Tcruzi prolif, IDH1 R132H inh)
C[C@@H]1CN([C@H](C)CO)C(=O)c2c(c3ccccc3n2C)-c2ccccc2CO[C@H]1CN(C)S(=O)(=O)c1ccc(C(F)(F)F)cc1	Pf Dd2 inh -89 (no result: Tcruzi prolif, IDH1 R132H inh)
N#C[C@H]1[C@H](c2ccc(C#CCC3CCCC3)cc2)[C@H](CO)N1C(=O)c1ccccn1	Tcruzi prolif 104 (no result: IDH1 R132H inh)
COc1ccc(-c2cn(CC[C@H]3CC[C@H](NS(=O)(=O)c4ccccc4C)[C@H](CO)O3)nn2)cc1	none
COc1ccccc1CNC(=O)C[C@@H]1C[C@H]2c3cc(NC(=O)CN(C)C)ccc3O[C@H]2[C@H](CO)O1	none
Cc1ccc(S(=O)(=O)N2C[C@H](O)COC[C@@H]3O[C@H](CC(=O)NCc4ccc(Cl)c(Cl)c4)CC[C@H]32)cc1	none (no result: IDH1 R132H inh)
COc1cc(OC)c(NC(=O)CSc2nnc(-c3ccncc3)n2C)cc1Cl	none (no result: Tcruzi prolif, Pf Dd2 inh, GASC1 inh)
COc1ccc(NC(=O)Nc2ccc3c(c2)C(=O)N([C@H](C)CO)C[C@@H](C)[C@H](CN(C)S(=O)(=O)c2c(C)noc2C)OCCCC[C@@H](C)O3)cc1	Pf Dd2 inh -80.5 (no result: IDH1 R132H inh)
CO[C@H]1CN(C)C(=O)c2cc(NC(=O)c3nc4ccccc4s3)ccc2OC[C@@H](C)NC[C@@H]1C	Pf Dd2 inh -87.1
C[C@H](O)C#Cc1cnc2c(c1)C(=O)N([C@@H](C)CO)C[C@@H](C)[C@@H](CN(C)C(=O)Cc1ccncc1)O2	Pf Dd2 inh -95 (no result: Tcruzi prolif)
CN1CCN(C(=O)C[C@H]2CC[C@@H]3[C@H](COc4ccc(NC(=O)c5ccc(F)c(F)c5)cc4C(=O)N3C)O2)CC1	none (no result: IDH1 R132H inh)
CN(C)C(=O)C[C@H]1C=C[C@H](NC(=O)NC2CCCC2)[C@H](CO)O1	none (no result: Tcruzi prolif)
O=C(C[C@@H]1CC[C@H]2[C@@H](COC[C@@H](O)CN2C(=O)Nc2ccc(Cl)c(Cl)c2)O1)NCc1ccc(Cl)c(Cl)c1	none (no result: IDH1 R132H inh)
C[C@@H]1CN([C@@H](C)CO)C(=O)c2cc(NC(=O)Cc3ccccc3)ccc2O[C@@H](C)CCCCO[C@@H]1CN(C)S(=O)(=O)c1ccc(F)cc1	Pf Dd2 inh -87
CO[C@@H]1CN(C)C(=O)c2cc(NC(=O)c3nc4ccccc4s3)ccc2OC[C@@H](C)N(Cc2ccccc2)C[C@H]1C	Pf Dd2 inh -86 (no result: Tcruzi prolif)
CN(C)c1ccc2c(c1)[C@H]1C[C@H](CC(=O)N3CCCCC3)O[C@@H](CO)[C@H]1O2	GASC1 inh 30.4 (no result: Tcruzi prolif, IDH1 R132H inh)
C[C@@H]1CCCCO[C@@H](CN(C)S(=O)(=O)c2ccc(Cl)cc2)[C@@H](C)CN([C@H](C)CO)C(=O)c2cc(NC(=O)Nc3ccccc3)ccc2O1	Pf Dd2 inh -84.3
Cc1noc(C)c1S(=O)(=O)N(C)C[C@H]1OCCCC[C@H](C)Oc2ccc(NC(=O)Nc3ccc(C(F)(F)F)cc3)cc2C(=O)N([C@@H](C)CO)C[C@@H]1C	Tcruzi prolif 88.9, Pf Dd2 inh -83.3
O=C(C[C@H]1C[C@@H]2c3cc(NS(=O)(=O)c4ccc(F)cc4)ccc3O[C@@H]2[C@@H](CO)O1)NCc1ccccn1	none (no result: Tcruzi prolif)
COc1ccc(S(=O)(=O)Nc2ccc3c(c2)CC(=O)N([C@@H](C)CO)C[C@H](C)[C@H](CN(C)S(=O)(=O)c2ccc(OC)cc2)O3)cc1	Pf Dd2 inh -86.5
COc1ccc(-c2ccccc2[C@H]2[C@@H](C#N)N(C(=O)C3CCCC3)[C@@H]2CO)cc1	Pf Dd2 inh -98 (no result: Tcruzi prolif, IDH1 R132H inh)
CNC(=O)C[C@@H]1CC[C@H]2[C@@H](COC[C@@H](O)CN2Cc2ccccc2F)O1	none (no result: Tcruzi prolif, IDH1 R132H inh)

Assay outcomes (PubChem BioAssay)
